TRPC4 inh: blocks the mouse TRPC4 cation channel | actives 0.39% (n = 300,000) | Q9QUQ5 | HEK293 TRPC4beta/mu-opioid, DAMGO-evoked Fluo4 calcium flux; active compounds read low | AID 2247 | B-score at 10 µM;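 active means B-score over 3 SD under the library average, no early fluorescence shift, positive overall ratio signal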
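Assay system: TRPC4beta/mu-opioid receptor HEK293 cell line; compound dosing: single concentration per test compound; detection: Fluo4 Ca2+ flux fluorescence; evaluation: per-well B score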
TRPC6 act: activators of mouse TRPC6 channel | HEK293-TRPC6 membrane potential dye fluorescence; active compounds read high | AID 2550 | B-score at 10 µM | actives 0.13% (n = 310,000);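 active means B-score of the integrated fluorescence ratio above library mean plus 3 SD, and starting fluorescence ratio within library mean plus 5 SD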;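 further: higher score means more depolarization so channel activation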
TRPC4 act: activators of mouse TRPC4 channel; B-score at 10 µM; HEK293 TRPC4beta/mu-opioid, Fluo4 calcium fluorescence; active compounds read high; Q9QUQ5; actives 0.49% (n = 310,000);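 active means B-score above 5 SD of library B-scores, and initial fluorescence ratio not above library mean plus 5 SD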;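 further: positive B-score marks a calcium rise read as TRPC4 activation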
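Material: HEK293 stable line with TRPC4beta plus mu-opioid receptor; technique: Fluo4 calcium-sensitive dye fluorescence, kinetic, 1 Hz baseline; timing: Fluo4 dye loading 45 min at room temperature, 110 s recording; controls: assay buffer as low control, maximal DAMGO as high control; read-out: integrated baseline-normalised fluorescence ratio, converted to per-well B score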
TRPC6 inh: blocks the mouse TRPC6 cation channel; actives 1.1% (n = 310,000); B-score at 10 µM; HEK293-TRPC6, membrane potential dye, ACh-evoked depolarization; active compounds read low; Q61143; AID 2553;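 active means B-score under library mean minus 3 SD, initial fluorescence not abnormally high, positive integrated signal ratio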;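 further: B-score derived from integrated fluorescence ratio over the kinetic read; more negative B-score means stronger inhibition of depolarization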
TRPC4 potent: allosteric potentiators of mouse TRPC4 channel. Q9QUQ5. HEK293 TRPC4beta/mu-opioid, DAMGO EC20, Fluo-4 Ca2+ flux; active compounds read high. B-score at 10 µM. actives 0.42% (n = 310,000). AID 2227;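 active means B-score of calcium response area above 5 SD of library B-scores, with initial fluorescence ratio within 5 SD of library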;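 further: B-score of integrated fluorescence ratio over time as area under calcium response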
TRPC4 spec 2: second check of whether TRPC6 inhibitors also affect mouse TRPC4. shares compounds with TRPC6 inh. HEK293 TRPC4/MOR, membrane potential dye fluorescence; channel activated by saturating DAMGO dose. inhibition, % at 10 µM. actives 42% (n = 920). AID 2776;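 active means compounds whose fluorescence signal differed from control wells by over 3 SD, either direction, in both duplicate plates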
TRPC4 spec: tests whether TRPC6 inhibitors also affect mouse TRPC4; activity change, negative = inhibition, % at 10 µM; shares compounds with TRPC6 inh; HEK293 TRPC4/mu-opioid, membrane potential fluorescence; actives 61% (n = 920);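 active means rise or fall in signal beyond 3 SD of buffer-only wells in both replicate plates, either sign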;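 further: integrated kinetic ratio of fluorescence range over baseline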
HEK293 MPD ctr 2-1: parental HEK293 nonspecific activity of TRPC6 inhibitors, second screen | shares compounds with TRPC6 inh | parental HEK293 membrane potential dye fluorescence; maximal acetylcholine challenge after compound addition | signal change vs control, % at 10 µM | actives 31% (n = 920);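 active means membrane potential signal moving either way by over 3 SD of the maximum-effect control, in both duplicate plates, meaning non-specific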
HEK293 MPD ctr-1: parental HEK293 nonspecific activity of TRPC6 inhibitors | shares compounds with TRPC6 inh | parental HEK293 membrane potential dye fluorescence | membrane potential signal change, % at 10 µM | actives 60% (n = 920) | AID 2780;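 active means membrane potential signal shifting up or down by more than 3 SD of buffer-only wells, on both duplicate plates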
HEK293 MPD ctr-2: checks TRPC6 modulator effects in parental HEK293 cells | shares compounds with TRPC6 inh | membrane potential dye fluorescence | membrane potential signal change, % at 10 µM | actives 51% (n = 2,400);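 active means membrane potential signal moves up or down beyond 5 SD from buffer-only wells, on both duplicate plates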
HEK293 MPD ctr 2-2: parental HEK293 nonspecific activity of TRPC6 modulators, second screen. shares compounds with TRPC6 inh. membrane potential dye fluorescence; after compound, maximal acetylcholine stimulation. inhibition, % at 10 µM. actives 14% (n = 2,400);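 active means membrane potential signal drops by more than 5 SD from the mean control signal, in both duplicate plates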;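 further: plate controls were acetylcholine ECmax control wells for no effect and buffer only wells for full effect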
TRPC4 ctr mod: mouse TRPC4 off-target activity of TRPC6 modulators; shares compounds with TRPC6 inh; HEK293 TRPC4/mu-opioid, membrane potential fluorescence; percent change from control (negative = decrease, positive = increase), % at 10 µM; actives 69% (n = 2,400); AID 488927;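 active means membrane potential signal moved up or down beyond 5 SD of buffer control wells, in both duplicate plates, actives on both sides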;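 further: plate controls were assay buffer wells for no effect and DAMGO maximal-effect wells for full effect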
TRPC4 ctr inh 2: second selectivity test of TRPC6 modulators against mouse TRPC4 | inhibition, % at 10 µM | shares compounds with TRPC6 inh | HEK293 TRPC4/mu-opioid, membrane potential dye fluorescence; stimulated with maximal-effect DAMGO | actives 55% (n = 2,400) | AID 488928;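 active means drop in membrane potential signal beyond 5 SD of the control wells in both duplicate plates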;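 further: TRPC4 counter screen for TRPC6 hits run under conditions tuned for TRPC6 not TRPC4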
TRPC6 block conf: mouse TRPC6 inhibitor confirmation. shares compounds with TRPC6 inh. HEK293-TRPC6, membrane potential dye, ACh-evoked depolarization. inhibition, % at 10 µM. actives 43% (n = 3,300). AID 488960;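 active means fluorescence ratio falls more than 5 SD below the full-stimulation control mean, in both duplicate runs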;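 further: integrated fluorescence ratio of peak minus minimum over baseline after agonist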
TRPC6 act conf: confirmation of mouse TRPC6 activators. HEK293-TRPC6 membrane potential dye fluorescence, FDSS. actives 11% (n = 2,800). activation, % at 10 µM. shares compounds with TRPC6 inh;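 active means ratio signal rise beyond 5 SD above unstimulated control wells' mean, seen in both duplicate runs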;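 further: plate controls were buffer EC0 wells for no effect and acetylcholine ECmax response for full effect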
* hit, by the source's call; i = inactive; · = no result shown; + = active, no number. Sampled rows, rich in hits. Any-hit rate of the full collection: about 2.3%.

SMILES	TRPC4 inh	TRPC6 act	TRPC4 act	TRPC6 inh	TRPC4 potent	HEK293 MPD ctr-2	HEK293 MPD ctr 2-2	TRPC4 ctr mod	TRPC4 ctr inh 2	TRPC6 block conf	TRPC6 act conf	others
CCN1CCN(C2=C(NS(=O)(=O)c3ccc(NC(C)=O)cc3)C(=O)c3ccccc3C2=O)CC1	i	i	i	i	i	·	·	·	·	·	·
COC(=O)C(NC(=O)c1ccc(C)cc1)(Nc1cccc(C)n1)C(F)(F)F (centres undefined)	i	i	i	-7.2*	i	·	·	·	·	63%*	·	TRPC4 spec 2=i;TRPC4 spec=i;HEK293 MPD ctr 2-1=i;HEK293 MPD ctr-1=i
CC(C)CNC(=O)COc1cccc(C(=O)NCc2ccccc2)c1	i	i	i	i	i	·	·	·	·	·	·
Cc1cc(NCCCn2ccnc2)n2nc(-c3ccc(F)cc3)cc2n1	i	i	i	-10*	i	-300%*	92%*	-54%*	62%*	72%*	i
CN(C)CCOC(=O)NCC12CC3CC(CC(C3)C1)C2	i	i	i	i	i	·	·	·	·	·	·
O=C(CSc1nnc(NC(=O)C2CC(=O)N(c3ccc(F)cc3)C2)s1)NC1CCCC1 (centres undefined)	i	i	i	i	i	·	·	·	·	·	·
Cc1cccc(NC(=O)C2CCCN2S(=O)(=O)c2ccc(Cl)cc2)n1 (centres undefined)	i	i	i	i	i	·	·	·	·	·	·
CCOC(=O)c1ccc(NC(=O)NCc2ccncc2)cc1	i	i	i	-5.5*	i	i	i	i	i	i	·
O=[N+]([O-])c1ccc(Cl)c(-c2ccc(/C=N/n3cnnc3)o2)c1	i	i	i	-7.3*	i	-154%*	i	-30%*	i	i	i
CC(C)(C)N(Cc1ccccc1)C(=O)c1ccc(Cl)cc1[N+](=O)[O-]	i	i	i	-6.5*	i	i	i	i	i	i	i
Cc1ccc(C(C)NC(=O)c2ccco2)cc1C (centres undefined)	i	i	i	i	i	·	·	·	·	·	·
COc1ccc(N2CCN(S(=O)(=O)CCNC(=O)COc3ccccc3C)CC2)cc1	i	i	i	-8.5*	i	·	·	·	·	i	i	TRPC4 spec 2=i;TRPC4 spec=-8.9%*;HEK293 MPD ctr 2-1=240%*;HEK293 MPD ctr-1=i
COc1ccc2c(c1)c(/C=N/Nc1nc3ccccc3[nH]1)c(C)n2C	i	i	i	-8.2*	i	-122%*	i	-36%*	75%*	38%*	i
CCOC(=O)c1c(C)n(-c2ccc(OC)cc2)c2ccc(O)c(CN(C)C)c12	i	i	i	-8.8*	i	·	·	·	·	60%*	i	TRPC4 spec 2=46%*;TRPC4 spec=-17%*;HEK293 MPD ctr 2-1=i;HEK293 MPD ctr-1=-286%*
Cc1cc(-c2ccc(/C=N/n3cnnc3)o2)c(C)c([N+](=O)[O-])c1	i	i	i	-6*	i	-221%*	71%*	-44%*	58%*	48%*	i
CC(C)(C)NC(=O)CSc1nc(N)c(-c2ccccc2)c(=O)[nH]1	i	i	i	i	i	·	·	·	·	·	·
Cc1cc(N2CCN(C)CC2)nc2ccc(NC(=O)c3ccc(Br)o3)cc12	i	i	i	-6.3*	i	-100%*	i	i	80%*	67%*	i
Cc1ccc(C)c(N2CCN(c3ncccc3[N+](=O)[O-])CC2)c1	i	i	i	i	i	·	·	·	·	·	·
O=C(Cc1ccc([N+](=O)[O-])cc1)NCc1cccnc1	i	i	i	-5.2*	i	i	i	i	i	i	i
CCC1(C)Cc2c(sc(NC(=S)NC(=O)c3ccccc3)c2C#N)CO1 (centres undefined)	i	i	i	i	i	·	·	·	·	·	·
Cc1cc(N2CCOCC2)nc2ccc(NC(=O)CCC(=O)N3CCCC(C)C3)cc12 (centres undefined)	i	i	i	-6*	i	-68%*	i	-18%*	36%*	i	i
CCN1CCN(c2cc(C)c3cc(NC(=O)c4cncc(Br)c4)ccc3n2)CC1	i	i	i	-11*	i	·	·	·	·	i	i	TRPC4 spec 2=i;TRPC4 spec=-17%*;HEK293 MPD ctr 2-1=i;HEK293 MPD ctr-1=-164%*
Cn1c(/N=C/c2cccs2)nc2ccccc21	i	i	i	i	i	·	·	·	·	·	·
COc1ccc(CNC(=O)c2ccccc2SCC(=O)N2CCCC2)cc1OC	i	i	i	i	i	·	·	·	·	·	·
N#C/C(=C\c1ccc(O)cc1)c1nc2ccccc2o1	i	i	i	i	i	·	·	·	·	·	·
COc1ccc(Cl)cc1NC(=O)CN(C)C(=O)CCC(=O)c1cc(C)sc1C	i	i	i	i	i	·	·	·	·	·	·
Cc1c(C(=O)N2CCCC2)oc2c1-c1nn(CC(=O)NCCCOC(C)C)cc1CC2	i	i	i	i	i	·	·	·	·	·	·
Fc1ccc(NC(=S)NNc2ncc(C(F)(F)F)cc2Cl)c(F)c1	i	i	i	-6.5*	i	120%*	i	20%*	i	50%*	·
CCOc1ccc(-n2c(-c3ccc(OC)cc3)c[n+]3c2CCCCC3)cc1	i	i	i	i	i	·	·	·	·	·	·
